Source: ChEMBL document CHEMBL4184138 (Bioorg Med Chem Lett, 2017)
Active and inactive are the calls of the source. No cut-off for these calls is given here.

Experiments:
[1] = molecular target: Delta-type opioid receptor (Rattus norvegicus, UniProt P33533); experiment: Displacement of [3H]-DPDPE from delta opioid receptor in Wistar rat brain membranes preincubated for 3 hrs measured after 1 hr by scintillation counting method; format: cell membranes, Membrane
Procedure, shortened: (§1)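 Opioid receptor binding done on rat brain membranes. Affinity values are given as mean ± SEM of 8-12 measurements.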

Mus musculus [2] = experiment: Antinociceptive activity in Kunming mouse assessed as increase in latency to withdrawal by measuring AUC at 10 mg/kg, sc measured up to 45 mins post dose by tail-flick test; format: functional, organism-based; design: dose 10 mg/kg, time < 0.75 hr
Procedure, shortened: (§2)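 Mouse tail-flick test. A single fixed dose was given, either 20 nmol/kg i.c.v. or 10 mg/kg s.c. Antinociception was followed as a time course, and the area under the effect-time curve (A.U.C) was calculated.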

Mus musculus [3] = experiment: Antinociceptive activity in Kunming mouse assessed as increase in latency to withdrawal by measuring AUC at 20 nmol/kg, i.c.v measured up to 45 mins post dose by tail-flick test; format: functional, organism-based; design: dose 20 nmol/kg, time < 0.75 hr; procedure, shortened: as §2
Rattus norvegicus = species: Rattus norvegicus; experiment: Selectivity ratio of Ki from delta opioid receptor in Wistar rat brain membranes to Ki from mu opioid receptor in Wistar rat brain membranes; format: cell membranes
[4] = Half life in Kunming mouse 15% brain homogenate at 500 uM by RP-HPLC analysis; format: ADME, tissue-based
Procedure, shortened: (§3)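 Peptide stability was measured by incubation in 15% mouse brain homogenate or in mouse plasma, and the half-life was determined for each matrix.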

[5] = Half life in Kunming mouse plasma at 500 uM by RP-HPLC analysis; format: ADME, cell-free; procedure, shortened: as §3
Mu-type opioid receptor = Mu-type opioid receptor (Rattus norvegicus, UniProt P33535); experiment: Displacement of [3H]-DAMGO from mu opioid receptor in Wistar rat brain membranes preincubated for 1 hr measured after 1hr by scintillation counting method; format: cell membranes, Membrane; procedure, shortened: as §1
Mu-type opioid receptor, sequence (P33535 whole entry): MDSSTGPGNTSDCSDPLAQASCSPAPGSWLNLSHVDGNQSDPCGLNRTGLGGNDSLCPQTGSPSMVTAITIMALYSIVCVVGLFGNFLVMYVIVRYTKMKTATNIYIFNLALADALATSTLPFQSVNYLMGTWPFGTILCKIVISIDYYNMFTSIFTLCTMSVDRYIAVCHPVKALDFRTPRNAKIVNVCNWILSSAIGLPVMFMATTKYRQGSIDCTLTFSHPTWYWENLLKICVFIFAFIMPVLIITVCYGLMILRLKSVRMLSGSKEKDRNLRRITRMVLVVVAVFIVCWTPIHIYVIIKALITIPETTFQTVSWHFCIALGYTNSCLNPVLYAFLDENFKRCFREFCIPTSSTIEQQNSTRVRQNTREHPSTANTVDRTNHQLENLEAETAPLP

Mus musculus [6] = experiment: Antinociceptive activity in Kunming mouse assessed as increase in latency to withdrawal at 10 mg/kg, sc measured up to 5 to 45 mins post dose in presence of opioid antagonist naloxone by tail-flick test; format: functional, organism-based

Delta-type opioid receptor, sequence (P33533 whole entry): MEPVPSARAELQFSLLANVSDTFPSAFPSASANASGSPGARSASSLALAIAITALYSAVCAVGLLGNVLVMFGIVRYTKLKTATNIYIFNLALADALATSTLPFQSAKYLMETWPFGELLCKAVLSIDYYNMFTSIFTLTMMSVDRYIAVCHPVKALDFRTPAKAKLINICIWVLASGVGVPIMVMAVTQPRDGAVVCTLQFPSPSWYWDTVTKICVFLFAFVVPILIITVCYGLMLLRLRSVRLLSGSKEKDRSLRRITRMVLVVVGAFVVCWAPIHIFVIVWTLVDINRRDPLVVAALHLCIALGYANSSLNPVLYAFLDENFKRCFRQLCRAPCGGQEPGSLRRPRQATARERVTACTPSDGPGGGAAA

| Structure (SMILES) | Ki [1] | AUC (Mus musculus [2]) | AUC (Mus musculus [3]) | Ratio Ki (Rattus norvegicus) | half-life at 500 µM [4] | half-life at 500 µM [5] | Ki (Mu-type opioid receptor) | Activity (Mus musculus [6]) |
| --- | --- | --- | --- | --- | --- | --- | --- | --- |
| C[C@@H](NC(=O)[C@@H](N)Cc1ccc(O)cc1)C(=O)NCC(=O)N[C@@H](Cc1c[nH]c2ccccc12)C(=O)N[C@@H](Cc1ccccc1)C(N)=O | 4.05 µM | 304 | 336 | 305 | 3.66 h | 2.51 h | 0.0133 µM |  |
| C[C@@H](NC(=O)[C@@H](N)Cc1ccc(O)cc1)C(=O)NCC(=O)N[C@@H](Cc1c[nH]c2ccccc12)C(=O)N[C@@H](Cc1ccc(Cl)cc1)C(N)=O | 4.06 µM | 570 | 246 | 528 | 4.2 h | 2.84 h | 0.0077 µM |  |
| C[C@@H](NC(=O)[C@H](Cc1ccc(O)cc1)NC(=N)N)C(=O)NCC(=O)N[C@@H](Cc1c[nH]c2ccccc12)C(=O)N[C@@H](Cc1ccccc1)C(N)=O | 3.87 µM | 631 | 1160 | 2140 | 7.4 h | 4.08 h | 0.00181 µM |  |
| NC(=O)[C@H](Cc1ccccc1)NC(=O)[C@H](Cc1c[nH]c2ccccc12)NC(=O)[C@@H]1CCCN1C(=O)[C@@H](N)Cc1ccc(O)cc1 |  | 693 | 271 |  |  |  |  |  |
| C[C@@H](NC(=O)[C@H](Cc1ccc(O)cc1)NC(=N)N)C(=O)NCC(=O)N[C@@H](Cc1c[nH]c2ccccc12)C(=O)N[C@@H](Cc1ccc(Cl)cc1)C(N)=O | 2.03 µM | 1400 | 650 | 635 | 7.25 h | 4.73 h | 0.0032 µM | inactive |
